Laboratory results: article PMC8929358 (Pharmacology Research & Perspectives, 2021)
“Also recorded” adds a separate entry of the source. Read-outs that look alike come from different tables or passages of the source.

Tests used:
HLS9, HIS9, and SULT1A1 = experiment: Inhibition of opicapone sulfation, result in words for all enzyme sources; type: biochemical, human; conditions: acetaminophen 1–500 μM; quercetin and 2,6-dichloro-4-nitrophenol 0.05–100 μM
rat soluble COMT = molecular target: T1, rat soluble COMT (Rattus norvegicus, UniProt P22734); experiment: COMT activity; type: biochemical; conditions: for Effect upon COMT activity: up to 3000 nM
T1 sequence (P22734 1-221 isoform P22734-2): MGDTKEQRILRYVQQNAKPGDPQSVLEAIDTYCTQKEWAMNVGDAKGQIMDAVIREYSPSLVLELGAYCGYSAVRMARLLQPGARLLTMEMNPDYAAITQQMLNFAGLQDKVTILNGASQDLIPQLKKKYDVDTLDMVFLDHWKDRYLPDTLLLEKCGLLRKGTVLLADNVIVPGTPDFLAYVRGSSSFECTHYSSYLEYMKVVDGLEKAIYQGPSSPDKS

[1] = type: in vivo, rat; conditions: plasma; for Tmax: median (range)
[2] = type: in vivo, rat; conditions: oral 100 mg/kg; for Feces, % of administered dose: feces pools 0–48 h
Method in brief: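 In Sprague Dawley rats given 100 mg/kg [14C]-labelled compound (100 μCi/kg) orally in 0.2% HPMC, heparinized blood was taken by cardiac puncture at 2–168 h. Plasma was precipitated with MeOH/ACN (50:50), dried under N2 and reconstituted. Urine (0–6, 6–24 h) and feces (0–12, 12–24, 24–48 h) were pooled and stored at −80°C. Analysis used accurate-mass LC-MS with offline radiodetection.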

[3] = rat, po, 1 g/kg, t max, oral 1 g/kg opicapone

O=[N+]([O-])c1cc(Cl)c(O)c(Cl)c1 [DCNP, 2,6‐dichloro‐4‐nitrophenol]
Inhibition of the sulfate conjugation of opicapone (HLS9, HIS9, and SULT1A1): completely inhibited

CC(=O)Nc1cc(C(=O)O)cc(O)c1O [BIA 9‐3752, 3-acetamido-4,5-dihydroxybenzoic acid]
Effect upon COMT activity (rat soluble COMT): no modulatory effect

O=c1c(O)c(-c2ccc(O)c(O)c2)oc2cc(O)cc(O)c12 [Quercetin, quercetin]
Inhibition of the sulfate conjugation of opicapone (HLS9, HIS9, and SULT1A1): completely inhibited

Cc1nc(Cl)c(-c2noc(-c3cc(O[C@@H]4O[C@H](C(=O)O)[C@@H](O)[C@H](O)[C@H]4O)c(O)c([N+](=O)[O-])c3)n2)c(C)c1Cl [BIA 9‐1107, (2S,3S,4S,5R,6S)-6-(5-(3-(2,5-dichloro-4,6-dimethylpyridin-3-yl)-1,2,4-oxadiazol-5-yl)-2-hydroxy-3-nitrophenoxy)-3,4,5-trihydroxy-tetrahydro-2H-pyran-2-carboxylic acid]
Amount detected in circulation ([1]; oral 1 g/kg opicapone): only traceable amounts

CC(=O)Nc1ccc(O)cc1 [acetaminophen]
Inhibition of the sulfate conjugation of opicapone (HLS9, HIS9, and SULT1A1): No inhibition

Cc1c(Cl)c(C)[n+]([O-])c(Cl)c1-c1noc(-c2cc(O[C@@H]3O[C@H](C(=O)O)[C@@H](O)[C@H](O)[C@H]3O)c(O)c([N+](=O)[O-])c2)n1 [BIA 9‐1106, 3-(5-(3-((2S,3R,4S,5S,6S)-6-carboxy-3,4,5-trihydroxytetrahydro-2H-pyran-2-yloxy)-4-hydroxy-5-nitrophenyl)-1,2,4-oxadiazol-3-yl)-2,5-dichloro-4,6-dimethylpyridine 1-oxide]
Urine, % of administered dose ([2]; urine pools 0–24 h, ND = not detected): 0.85%
Cmax ([1]; rat, po, 1 g/kg): 4290 ng/mL

COc1c(O)cc(-c2nc(-c3c(C)c(Cl)c(C)[n+]([O-])c3Cl)no2)cc1[N+](=O)[O-] [BIA 9‐1104, 2,5-dichloro-3-(5-(3-hydroxy-4-methoxy-5-nitrophenyl)-1,2,4-oxadiazol-3-yl)-4,6-dimethylpyridine 1-oxide]
IC50 (rat soluble COMT): 429 nM
Effect upon COMT activity (rat soluble COMT): active in inhibiting the enzyme; also recorded: endowed with activity in inhibiting COMT

Cc1nc(Cl)c(-c2noc(-c3cc(OS(=O)(=O)O)c(O)c([N+](=O)[O-])c3)n2)c(C)c1Cl.c1ccncc1 [BIA 9‐1105, pyridinium 5-(3-(2,5-dichloro-4,6-dimethylpyridin-3-yl)-1,2,4-oxadiazol-5-yl)-2-hydroxy-3-nitrophenyl sulfate]
C max ([1]; oral 1 g/kg opicapone, mean (SD)): 58.2 (32.6) ng/ml
AUC0–t ([1]; oral 1 g/kg opicapone, mean (SD), sampling to 48 h): 1322.5 (503.5) ng.h/ml
Tmax ([1]; oral 1 g/kg opicapone): 16 (8–24) h

Cc1nc(Cl)c(-c2noc(-c3cc(O)c(O)c([N+](=O)[O-])c3)n2)c(C)c1Cl [BIA 9‐1079, 5-(3-(2,5-dichloro-4,6-dimethylpyridin-3-yl)-1,2,4-oxadiazol-5-yl)-3-nitrobenzene-1,2-diol]
IC50 (rat soluble COMT): 128 nM
Effect upon COMT activity (rat soluble COMT): active in inhibiting the enzyme
Feces, % of administered dose ([2]; ND = not detected, 100 mg/kg): 1.14%
Detectable in the circulation up to (time post-dose) ([2]; plasma): 8 h
AUC(0-t) ([1]; rat, po, 1 g/kg): 4080 ng·h/mL
Cmax ([1]; rat, po, 1 g/kg): 381 ng/mL
Tmax [1, 3]: 4 h

COc1cc(-c2nc(-c3c(C)c(Cl)c(C)[n+]([O-])c3Cl)no2)cc([N+](=O)[O-])c1O [BIA 9‐1100, 2,5-dichloro-3-(5-(4-hydroxy-3-methoxy-5-nitrophenyl)-1,2,4-oxadiazol-3-yl)-4,6-dimethylpyridine 1-oxide]
Effect upon COMT activity (rat soluble COMT): no modulatory effect
AUC(0-t) ([1]; rat, po, 1 g/kg): 7920 ng·h/mL
Cmax ([1]; rat, po, 1 g/kg): 1420 ng/mL
Tmax [1, 3]: 1.5 h

Nc1cc(C(=O)O)cc(O)c1O [BIA 9‐3721, 3-amino-4,5-dihydroxybenzoic acid]
Feces, % of administered dose ([2]; ND = not detected): 1.87%
